Source: ChEMBL document CHEMBL4392846, “Identification and design of novel small molecule inhibitors against MERS-CoV papain-like protease via high-throughput screening and molecular modeling” (Bioorg Med Chem, 2019)
Active and inactive are the calls of the source. No cut-off for these calls is given here.

Experiments:
[1] = target: Replicase polyprotein 1ab (Middle East respiratory syndrome-related coronavirus (isolate UnitedKingdom/H123990006/2012) (Betacoronavirus England 1) (Humancoronavirus EMC)) (UniProt K9N7C7); assay: (§1) Inhibition of MERS-CoV papain-like protease using Z-Arg-Leu-Arg-Gly-Gly-AMC as substrate preincubated for 5 mins followed by substrate addition and measured for 10 mins by fluorescence assay; set-up: concentration or dose not given beside the values
Target sequence in this assay (K9N7C7 854-2740 limits assumed): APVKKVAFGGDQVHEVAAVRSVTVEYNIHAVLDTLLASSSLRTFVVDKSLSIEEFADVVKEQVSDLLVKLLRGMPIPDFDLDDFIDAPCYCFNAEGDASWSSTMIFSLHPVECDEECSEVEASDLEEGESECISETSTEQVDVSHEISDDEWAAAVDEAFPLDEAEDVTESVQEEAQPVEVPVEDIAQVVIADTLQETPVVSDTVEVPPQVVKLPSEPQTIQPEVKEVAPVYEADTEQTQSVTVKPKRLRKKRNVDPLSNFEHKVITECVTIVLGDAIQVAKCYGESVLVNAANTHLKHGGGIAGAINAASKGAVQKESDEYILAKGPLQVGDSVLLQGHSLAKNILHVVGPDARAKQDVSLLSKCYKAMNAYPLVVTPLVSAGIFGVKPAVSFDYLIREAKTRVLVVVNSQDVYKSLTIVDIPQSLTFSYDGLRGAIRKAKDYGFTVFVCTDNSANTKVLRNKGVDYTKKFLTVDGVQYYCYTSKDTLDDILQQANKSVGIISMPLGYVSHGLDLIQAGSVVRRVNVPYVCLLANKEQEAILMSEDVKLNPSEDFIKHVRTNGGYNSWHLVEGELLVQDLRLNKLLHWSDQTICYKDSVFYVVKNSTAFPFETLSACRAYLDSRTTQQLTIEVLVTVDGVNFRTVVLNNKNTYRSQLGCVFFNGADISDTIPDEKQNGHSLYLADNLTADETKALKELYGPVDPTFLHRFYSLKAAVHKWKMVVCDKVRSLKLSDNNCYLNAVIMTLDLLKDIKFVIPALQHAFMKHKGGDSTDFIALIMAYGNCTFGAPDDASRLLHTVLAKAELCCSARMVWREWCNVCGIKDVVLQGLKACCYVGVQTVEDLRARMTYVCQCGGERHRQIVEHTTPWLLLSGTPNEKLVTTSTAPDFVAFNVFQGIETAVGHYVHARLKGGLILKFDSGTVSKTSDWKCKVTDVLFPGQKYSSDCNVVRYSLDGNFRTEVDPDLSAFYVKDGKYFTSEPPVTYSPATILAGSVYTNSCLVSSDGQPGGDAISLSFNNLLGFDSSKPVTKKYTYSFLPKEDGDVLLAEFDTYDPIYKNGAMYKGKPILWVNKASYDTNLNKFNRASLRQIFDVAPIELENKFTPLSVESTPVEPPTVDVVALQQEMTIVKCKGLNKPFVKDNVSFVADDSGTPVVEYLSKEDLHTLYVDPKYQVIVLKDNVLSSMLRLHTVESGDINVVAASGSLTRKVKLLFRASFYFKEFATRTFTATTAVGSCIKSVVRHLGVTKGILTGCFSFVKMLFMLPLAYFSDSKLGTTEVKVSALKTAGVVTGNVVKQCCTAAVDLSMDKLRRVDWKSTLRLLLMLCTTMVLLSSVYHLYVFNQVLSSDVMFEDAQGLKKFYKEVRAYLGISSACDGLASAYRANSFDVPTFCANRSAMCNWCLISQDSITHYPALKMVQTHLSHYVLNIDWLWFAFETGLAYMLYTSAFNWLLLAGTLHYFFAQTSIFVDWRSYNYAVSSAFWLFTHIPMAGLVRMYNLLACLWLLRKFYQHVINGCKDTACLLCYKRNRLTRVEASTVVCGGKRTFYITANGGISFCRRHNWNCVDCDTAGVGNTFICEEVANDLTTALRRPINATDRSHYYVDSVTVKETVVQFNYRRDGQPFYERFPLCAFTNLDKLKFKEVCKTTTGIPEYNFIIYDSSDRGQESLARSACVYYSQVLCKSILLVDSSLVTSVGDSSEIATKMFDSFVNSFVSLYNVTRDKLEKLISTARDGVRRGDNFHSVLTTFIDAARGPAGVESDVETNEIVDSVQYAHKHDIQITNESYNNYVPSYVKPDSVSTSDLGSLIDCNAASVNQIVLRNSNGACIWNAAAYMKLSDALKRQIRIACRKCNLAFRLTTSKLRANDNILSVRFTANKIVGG

[2] = target: T1, Replicase polyprotein 1ab (Middle East respiratory syndrome-related coronavirus (isolate UnitedKingdom/H123990006/2012) (Betacoronavirus England 1) (Humancoronavirus EMC), UniProt K9N7C7); assay: as §1
T1 sequence (K9N7C7 854-2740 limits assumed): as above

[3] = target: Replicase polyprotein 1ab (Middle East respiratory syndrome-related coronavirus (isolate UnitedKingdom/H123990006/2012) (Betacoronavirus England 1) (Humancoronavirus EMC)) (UniProt K9N7C7); assay: Inhibition of MERS-CoV papain-like protease at 50 uM using Z-Arg-Leu-Arg-Gly-Gly-AMC as substrate preincubated for 5 mins followed by substrate addition and measured for 10 mins by fluorescence assay relative to control
Outline: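 Confirmation retest run by hand in triplicate at room temperature. Buffer: 50 mM HEPES pH 7.5, 0.01% Triton X-100, 0.1 mg/mL BSA, 2 mM DTT. Enzyme and compound preincubated 5 min, then Z-RLRGG-AMC added to 50 µM final. AMC fluorescence (ex 360/em 450 nm) followed continuously; percent inhibition calculated against DMSO control.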

[4] = target: T1, Replicase polyprotein 1ab; assay: Binding affinity to MERS-CoV papain-like protease by SPR analysis
Outline: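 SPR on Biacore T200. Enzyme at 50 µg/mL in 10 mM sodium acetate pH 5.5 amine-coupled to CM5 chip (~10,000 RU); blank flow cells as reference. Compounds 0-50 µM (2-fold series) in PBSP + 0.5 mM TCEP, 2% DMSO, 30 µL/min, 25°C; double-referenced. KD from steady-state responses fit to rectangular hyperbola; rate constants from global 1:1 Langmuir fit.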

[5] = target: T1, Replicase polyprotein 1ab; assay: Competitive-inhibition of MERS-CoV papain-like protease using varying levels of Z-Arg-Leu-Arg-Gly-Gly-AMC as substrate by Dixon-plot analysis
[6] = target: Replicase polyprotein 1ab (Middle East respiratory syndrome-related coronavirus (isolate UnitedKingdom/H123990006/2012) (Betacoronavirus England 1) (Humancoronavirus EMC)) (UniProt K9N7C7); assay: Reversible inhibition of MERS-CoV papain-like protease assessed as recovery of enzyme activity at 125 times IC50 using Z-Arg-Leu-Arg-Gly-Gly-AMC as substrate incubated for 1 hr followed by 2-fold dilution and measured by fluorescence assay
Outline: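 Dilution method: 4 µM enzyme incubated with compound for 1 h at room temperature in HEPES pH 7.5 assay buffer (2 mM DTT, 0.1 mg/ml BSA, 0.01% Triton X-100). DMSO-only enzyme served as control. Both samples diluted 2-fold, then seven further 2-fold dilutions. Activity read at each step with the continuous Z-RLRGG-AMC fluorescence assay.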

[7] = target: Replicase polyprotein 1ab (Middle East respiratory syndrome-related coronavirus (isolate UnitedKingdom/H123990006/2012) (Betacoronavirus England 1) (Humancoronavirus EMC)) (UniProt K9N7C7); assay: Binding affinity to 15N-labelled His-tagged Apo-MRES-CoV papain-like protease by TROSY [1H-15N] spectroscopy
[8] = target: Replicase polyprotein 1ab (Middle East respiratory syndrome-related coronavirus (isolate UnitedKingdom/H123990006/2012) (Betacoronavirus England 1) (Humancoronavirus EMC)) (UniProt K9N7C7); assay: Binding affinity to MERS-CoV papain-like protease in presence of Z-Arg-Leu-Arg-Gly-Gly-AMC by SPR analysis
Outline: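 MERS-CoV PLpro was amine-coupled to a CM5 chip (~10,000 RU), with unmodified reference cells. Compounds (0-50 µM, 2-fold series) were injected with 500 µM Z-RLRGG-AMC substrate present, in PBSP + 0.5 mM TCEP + 2% DMSO at 30 µL/min and 25°C. Data were double-referenced, and KD came from a steady-state hyperbolic fit.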

Question: How did the inhibition [1] turn out when `CC1CCCC(C)N1S(=O)(=O)c1ccc(N)cc1` (configuration not stated) was run?
Answer: Its inhibition is 7%.

Question: `O=[N+]([O-])c1ccc(O)c(O)c1` [4-Nitrocatechol] was tested. Which IC50 [2] did it give?
Answer: The IC50 was 145 µM.

Question: Which results are given for `Cc1cc(C)n(S(=O)(=O)c2ccc(N)cc2)c(=O)n1`?
Answer: inhibition [1]: 73%; IC50 [2]: 20 µM; inhibition [3]: > 50%; Kd [4]: 7.6 to 9.3 µM; Ki [5]: 36.6 µM; inhibition [6]: Active; Activity [7]: Active

Question: For `O=C(O)c1cc(/N=N/c2ccc(S(=O)(=O)Nc3ccccn3)cc2)ccc1O` [SULFASALAZINE], which Kd [4] is on record?
Answer: Its Kd is 7.6 to 112 µM.

Question: `Cn1c(=O)c2c(nc(NN=C3C(=O)NC(=O)NC3=O)n2C)n(C)c1=O` was tested. Which Kd [4] did it give?
Answer: Its Kd is 7.6 to 112 µM.

Question: For `COCC(=O)/C=C1\Sc2ccccc2N1C`, which Kd [4] is on record?
Answer: Its Kd is 7.6 to 112 µM.

Question: What does the source list for `O=C(NC1=CC=CC2C(=O)C=C(c3nn[nH]n3)OC12)c1ccc(OCCCCc2ccccc2)cc1` (configuration not stated)?
Answer: inhibition [3]: > 50%; Activity [8]: inactive

Question: How did the inhibition [1] turn out when `CC(=O)Nc1ccc(S(=O)(=O)n2c(C)cc(C)nc2=O)cc1` was run?
Answer: The inhibition was 2%.

Question: Which IC50 [2] does the source give for `Nc1ccc([N+](=O)[O-])cn1` here?
Answer: Its IC50 is 137 µM.

Question: For `O=C(O)c1cc(/C=C/c2ccc(N3CCOCC3)cc2)nc2ccccc12`, which Kd [4] is on record?
Answer: Its Kd is 7.6 to 112 µM.

Question: `Cc1ccc(C)c(CSc2nc(C3CCCCC3)c(C#N)c(=O)[nH]2)c1` was tested. Which Kd [4] did it give?
Answer: The Kd was 7.6 to 112 µM.

Question: Which inhibition [1] does the source give for `Cc1ccc(S(=O)(=O)n2c(C)cc(C)nc2=O)cc1` here?
Answer: The inhibition was 11%.

Question: `Nc1ccc(S(=O)(=O)N2CC(=O)NC(=O)C2)cc1` was tested. Which inhibition [1] did it give?
Answer: Its inhibition is 16%.

Question: How did the IC50 [2] turn out when `O=Cc1ccc(O)c(O)c1` [PROTOCATECHUALDEHYDE] was run?
Answer: Its IC50 is 239 µM.

Question: With `O=[N+]([O-])c1ccc(Cl)c2nonc12` as the molecule, how does the IC50 [2] read?
Answer: Its IC50 is 141 µM.
